Series [1] deals with T1, ATP-dependent translocase ABCB1 (Homo sapiens, UniProt P08183). In words: Inhibition of MDR1 (unknown origin) expressed in MDCK cells after 30 mins by Calcein-AM assay. It is filed as cell-based.
Series [2] can be described thus: Partition coefficient, logK of the compound using methanol/pH 7.4 phosphate buffer by RP-chromatography. It is filed as physicochemical. A digest of the protocol:
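Isocratic RP-HPLC on a C18 column (300SB, 4.6 × 250 mm, 5 μm) at 1 mL/min with UV detection at 230 and 254 nm. Eluent methanol/PBS pH 7.4 70:30. Samples 0.1 mg/mL in 10% DMSO/90% methanol. Dead time taken from D2O. Log k′ = log[(tr − t0)/t0], using the mean of three injections.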

Series [3] can be described thus: Lipophilicity, logD of the compound at pH 7.4. It is filed as physicochemical. To be noted: buffer. A digest of the protocol:
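Octanol/PBS pH 7.4 partitioning, with chemiluminescent nitrogen detection as the read-out; carried out by an outside contractor.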

Series [4] can be described thus: Solubility after 30 mins by turbidimetric solubility assay. It is filed as physicochemical. A digest of the protocol:
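Serial dilutions from a 1 mM DMSO stock added to 100 mM PBS pH 7.4, giving 1% final DMSO and a final range of 1–500 […], three replicates per concentration. After 30 min, absorbance read at 500, 550, 600, 650 and 700 nm.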

Series [5] can be described thus: Efflux ratio, ratio of permeability from basolateral to apical side over apical to basolateral side in human Caco2 cells by UV spectroscopy. It is filed as ADME, cell-based. To be noted: Caco-2. A digest of the protocol:
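Caco-2 monolayers grown 21 days, then equilibrated twice in HBSS pH 7.4 at 37 °C for 30 min. Drug dissolved in HBSS was added to the apical or basolateral side, with an initial concentration of 1 × 10⁻⁴ M. Transport ran 120 min at 37 °C. Acceptor concentration was read by UV; Papp (nm/s) was computed from it. The ratio is B→A Papp over A→B Papp. Mean of three independent experiments, each in triplicate.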
(In general: Caco-2 monolayers are a common model of the intestinal barrier.)

Series [6] deals with T1, ATP-dependent translocase ABCB1. Nature of the series: Inhibition of MDR1 in human MCF7/ADR cells assessed as potentiation of doxorubicin-induced antiproliferative activity at 1 to 25 uM after 72 hrs by MTT assay. It is filed as cell-based. To be noted: nci/adr-res. The gist of the method:
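MCF7adr cells, grown in RPMI 1640 with 10% FBS, seeded at 25000/well. Next day, compound added at 1, 10 or 25 μM for 24 h. Medium then replaced and the same concentration given with doxorubicin 10 μM for 48 h. MTT 0.5 mg/mL for 3–4 h at 37 °C, formazan dissolved in DMSO/EtOH 1:1, absorbance read at 570 and 630 nm.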

Series [7] has the same target. Nature of the series: Inhibition of MDR1 (unknown origin) expressed in MDCK cells after 2 hrs by bioluminescent ATP assay. It is filed as cell-based. A digest of the protocol: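 MDCK-MDR1 cells seeded at 2 × 10⁴ cells/well and incubated overnight at 37 °C, 5% CO₂, then exposed to test compounds (1, 10, 50, 100 μM) in complete medium for 2 h. Cells lysed, luciferase/D-luciferin substrate added, dark-adapted 10 min, and luminescence read as a measure of cellular ATP. Untreated cells served as control.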

Each structure is given as a SMILES string. In brackets after ≈: the same amount, converted by molar mass.

T1 sequence (P08183 whole entry): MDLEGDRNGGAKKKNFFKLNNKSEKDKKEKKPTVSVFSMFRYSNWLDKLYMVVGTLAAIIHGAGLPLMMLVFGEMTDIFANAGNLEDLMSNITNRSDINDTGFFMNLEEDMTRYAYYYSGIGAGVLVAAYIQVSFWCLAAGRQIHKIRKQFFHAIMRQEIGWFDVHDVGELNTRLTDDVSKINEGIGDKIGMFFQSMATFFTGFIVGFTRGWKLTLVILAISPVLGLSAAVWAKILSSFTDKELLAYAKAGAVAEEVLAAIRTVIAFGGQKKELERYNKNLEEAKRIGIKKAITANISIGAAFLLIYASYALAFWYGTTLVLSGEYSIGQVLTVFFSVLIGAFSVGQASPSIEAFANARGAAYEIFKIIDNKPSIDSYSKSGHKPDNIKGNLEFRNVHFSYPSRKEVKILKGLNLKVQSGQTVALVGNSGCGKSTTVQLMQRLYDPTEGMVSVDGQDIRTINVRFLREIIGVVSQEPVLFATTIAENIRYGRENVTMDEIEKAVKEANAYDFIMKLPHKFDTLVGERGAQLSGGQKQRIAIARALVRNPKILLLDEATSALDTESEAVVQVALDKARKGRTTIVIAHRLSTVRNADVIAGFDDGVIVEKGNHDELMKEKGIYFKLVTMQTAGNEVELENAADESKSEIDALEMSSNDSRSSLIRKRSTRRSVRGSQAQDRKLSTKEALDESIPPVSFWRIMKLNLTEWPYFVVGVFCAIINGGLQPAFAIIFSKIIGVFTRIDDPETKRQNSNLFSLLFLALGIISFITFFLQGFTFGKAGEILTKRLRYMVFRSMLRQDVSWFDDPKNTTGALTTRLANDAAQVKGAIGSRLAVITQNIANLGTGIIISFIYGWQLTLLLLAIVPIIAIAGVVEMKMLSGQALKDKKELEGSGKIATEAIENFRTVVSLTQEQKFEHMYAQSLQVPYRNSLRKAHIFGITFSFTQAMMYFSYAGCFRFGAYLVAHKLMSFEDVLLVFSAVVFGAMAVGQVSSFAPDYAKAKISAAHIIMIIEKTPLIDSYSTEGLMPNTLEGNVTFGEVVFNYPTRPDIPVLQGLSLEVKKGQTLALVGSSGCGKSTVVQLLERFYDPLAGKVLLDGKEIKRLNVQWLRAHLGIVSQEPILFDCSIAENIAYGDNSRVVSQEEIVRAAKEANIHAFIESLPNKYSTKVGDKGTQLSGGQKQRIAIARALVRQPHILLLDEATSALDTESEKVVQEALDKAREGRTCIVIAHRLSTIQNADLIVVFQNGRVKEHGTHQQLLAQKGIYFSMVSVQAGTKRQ

For the compound `COc1ccc(-c2ccc(NC(=O)c3cc(OC)c(OC)cc3OC)c(F)c2)cc1`, the IC50 (usually the concentration that inhibits the measured activity by half) in series [1] was 1.23 µM. The “log K” value in series [2] is given as 0.67. The logD – broadly, lipophilicity at a set pH, counting ionised and neutral species – in series [3] worked out at 3.64.

In the case of `COc1cc(C(=O)Nc2ccc(-c3cccnc3)cn2)cc(OC)c1OC`, the IC50 in series [1] is 8.21 µM. Also, the “log K” value in series [2] is on record as -0.44. This compound also registered a logD in series [3] of 2.39.

For the compound `COc1cc(OC)c(C(=O)Nc2ccc(-c3cccnc3)cn2)cc1OC`, in series [1], the IC50 was 0.54 µM. Besides, the “log K” value in series [2] was -0.12. Further, the logD in series [3] was determined as 3.03.

With `COc1cc(C(=O)N(C)c2ccc(-c3cccnc3)cc2F)cc(OC)c1OC`, the IC50 in series [1] is 6.66 µM. Also, the “log K” value in series [2] is reported as -0.51. In addition, the logD in series [3] worked out at 2.32.

`COc1ccc(C(=O)Nc2ccc(-c3cccnc3)cc2F)cc1`: in series [1], the IC50 was 5.26 µM. In addition, the “log K” value in series [2] is given as -0.32. For the same compound, the log distribution coefficient (logD) in series [3] came out at 2.9. Moreover, the solubility (kinetic) – broadly, the concentration staying in solution when a stock, usually in DMSO, is diluted into the medium – at 0.5 h in series [4] worked out at 22 µg/mL (≈ 68.3 µM).

With `COc1cc(OC)c(C(=O)Nc2ccc(-c3ccncc3)cc2F)cc1OC`, the IC50 in series [1] was 0.31 µM. Also, the efflux ratio (usually a quotient of directional permeabilities that is used to spot active efflux) in series [5] turned out to be 8.1. Besides, the “log K” value in series [2] stood at 0.31. Besides, the result in series [6] was Active. For the same compound, the “inhibition (INH)” value in series [7] is “Active”. This compound came in with a logD in series [3] of 3.13.

In series [4], `COc1cc(C(=O)Nc2ccc(-c3cccnc3)cc2[N+](=O)[O-])cc(OC)c1OC` came in with a solubility (kinetic) at 0.5 h of 10 µg/mL (≈ 24.4 µM).

In the case of `O=C(Nc1ccc(-c2cccnc2)cc1F)c1ccccc1`, in series [1], the IC50 is 9.2 µM. For the same compound, the “log K” value in series [2] is recorded as -0.38. Also, in series [3], the logD was 2.83. The compound further registered a kinetic solubility at 0.5 h in series [4] of 40 µg/mL (≈ 137 µM).

With `COc1cc(C(=O)Nc2ccc(-c3ccncc3)cc2F)cc(OC)c1OC`, the IC50 in series [1] is 3.2 µM. Further, in series [2], the “log K” value is -0.31. Moreover, the logD in series [3] is 2.75.

Regarding `COc1cc(C(=O)Nc2ccc(-c3cc(F)cc(F)c3)cc2N)cc(OC)c1OC`, the IC50 in series [1] is 2.76 µM. The “log K” value in series [2] is recorded as -0.09. The compound further had a logD in series [3] of 2.62.

With `COc1ccc(C(=O)Nc2ccc(-c3cccnc3)cc2F)c(OC)c1OC`, in series [1], the concentration for half-maximal inhibition (IC50) was 0.67 µM. For the same compound, the efflux ratio in series [5] is 6.7. In series [2], the “log K” value was determined as 0.37. For the same compound, the outcome in series [6] was Active. The “inhibition (INH)” value in series [7] is given as “Active”. This compound had a logD in series [3] of 3.99. For the same compound, the solubility (kinetic) at 0.5 h in series [4] came to 45 µg/mL (≈ 118 µM).

For the compound `COc1cc(C(=O)Nc2ccc(-c3cc(F)cc(F)c3)cc2NC(=O)[C@@H](C)NC(C)=O)cc(OC)c1OC`, in series [1], the IC50 was 18.5 µM. Besides, in series [2], the “log K” value is given as -0.03. In addition, the pH-dependent lipophilicity (logD) in series [3] was determined as 2.31.

Turning to `COc1cc(OC)c(C(=O)Nc2ccc(-c3cccnc3)cc2F)c(OC)c1`, the IC50 in series [1] was 2.93 µM. Further, the “log K” value in series [2] was -0.39. In series [3], this compound displayed a logD of 2.38. Further, the kinetic solubility at 0.5 h in series [4] turned out to be 60 µg/mL (≈ 157 µM).

Regarding `COc1ccc(S(=O)(=O)Nc2ccc(-c3cccnc3)cc2F)cc1OC`, the IC50 in series [1] was 67.5 µM. For the same compound, in series [2], the “log K” value was -0.88. Besides, in series [3], the logD stood at 1.7.

As for `COc1cc(OC)c(C(=O)Nc2ccc(-c3cccnc3)cc2F)cc1OC`, the IC50 in series [1] was 0.2 µM. Moreover, in series [5], the efflux ratio was 14. For the same compound, in series [2], the “log K” value was 0.24. In addition, the outcome in series [6] was Active. The “inhibition (INH)” value in series [7] is “Active”. In series [3], this compound had a logD of 2.84. The compound further returned a solubility (kinetic) at 0.5 h in series [4] of 30 µg/mL (≈ 78.5 µM).

Consider `COc1cc(OC)cc(C(=O)Nc2ccc(-c3cccnc3)cc2F)c1`, for which the IC50 in series [1] was 3.3 µM. Moreover, the “log K” value in series [2] is -0.18. This compound yielded a logD in series [3] of 2.81. In series [4], this compound displayed a kinetic solubility at 0.5 h of 20 µg/mL (≈ 56.8 µM).

As to `COc1ccc(C(=O)Nc2ccc(-c3cccnc3)cc2F)cc1OC`, the IC50 in series [1] was 8.92 µM. The “log K” value in series [2] was -0.45. Besides, the logD in series [3] came to 2.23. For the same compound, the kinetic solubility at 0.5 h in series [4] came to 18 µg/mL (≈ 51.1 µM).

Consider `COc1cc(C(=O)Nc2ccc(-c3cccnc3)cc2F)cc(OC)c1OC`, for which the “log K” value in series [2] was -0.36. In series [3], this compound showed a logD of 2.48. The kinetic solubility at 0.5 h in series [4] is 25 µg/mL (≈ 65.4 µM).

Take `O=C(Nc1ccc(-c2cccnc2)cc1F)c1cccnc1`: the IC50 in series [1] was 60.1 µM. Moreover, the “log K” value in series [2] is -0.68. In series [3], this compound had a logD of 1.97. In series [4], this compound yielded a kinetic solubility at 0.5 h of 300 µg/mL (≈ 1020 µM).

`COc1cc2c(cc1OC)CN(CC/C=C1\CCCc3c(OC)cccc31)CC2`: the IC50 in series [1] is 1.02 µM.

Consider `COc1cc(C(=O)Nc2ccc(-c3cc(F)cc(F)c3)cn2)cc(OC)c1OC`, for which the IC50 in series [1] was 1.3 µM. Further, the “log K” value in series [2] is given as 0.32. In series [3], the logD was 3.59.

In the case of `COc1cc(OC)c(C(=O)Nc2ccc(-c3cc(F)cc(F)c3)cn2)cc1OC`, the IC50 in series [1] was 0.97 µM. Also, the efflux ratio in series [5] turned out to be 10.7. Also, in series [2], the “log K” value amounted to 0.47. The result in series [6] was Active. In series [7], the “inhibition (INH)” value was “Active”. Besides, the logD in series [3] was determined as 3.66.

As for `COc1cc(OC)c(C(=O)N(C)c2ccc(-c3cccnc3)cc2F)cc1OC`, the IC50 in series [1] is 21.6 µM. The “log K” value in series [2] is listed as -0.59. The compound further showed a logD in series [3] of 1.75.

Source of the values: ChEMBL document CHEMBL3351897, “Trimethoxybenzanilide-based P-glycoprotein modulators: an interesting case of lipophilicity tuning by intramolecular hydrogen bonding” (J Med Chem, 2014).
